ChEMBL document CHEMBL1949657, “Chemical modification of the multitarget neuroprotective compound fisetin” (J Med Chem, 2012)
Activity calls are given as the source filed them.

How the values were obtained:
[1] = test system: N9; test: Antiinflammatory activity in mouse N9 cells assessed as reduction of LPS-induced microglial activation at 1 to 10 uM measured as nitrite level after 24 hrs by Griess reagent-based assay; assay type: functional; design: scale not given: the % may be the effect or the level left
How it was run: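 N9 microglia in DME with 7.5% DFCS, given 10 μg/ml LPS alone or with derivatives (1–10 μM) for 24 h. Medium spun to remove floating cells, then nitrite measured with Griess reagent, 10 min at room temperature, absorbance 550 nm. Fisetin 10 μM as positive control. Tested twice; positives tested a third time.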

[2] = test system: PC-12; test: Neurotrophic activity in rat PC12 cells assessed as neurite outgrowth at 1 to 10 uM after 24 hrs; assay type: functional, cell-based
How it was run: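 PC12 cells in N2 medium given derivatives (1–10 μM) for 24 h, fisetin 10 μM as positive control. 100 cells counted in each of three fields. A cell scored positive with ≥1 neurite longer than one cell-body diameter. Tested twice; positives tested a third time.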

[3] = Antioxidant activity against ABTS radical assessed as trolox equivalent after 4 mins by TEAC assay; assay type: functional
How it was run: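 ABTS radical cation formed overnight with potassium persulfate and diluted to OD ~0.7 at 734 nm, then mixed with derivative in ethanol. Loss of A734 followed over 4 min. TEAC = slope of % absorbance inhibition vs concentration divided by the slope for Trolox.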

[4] = test system: HT-22; test: Induction of Nrf2 expression in mouse HT22 cells from 1 to 4 hrs by immunoblotting; assay type: functional, cell-based
How it was run: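 Nuclear extracts taken from untreated and derivative-treated cells at 1, 2 and 4 h. Equal protein run on 10% SDS-PAGE, blotted to nitrocellulose (Ponceau-S loading check). Probed with anti-Nrf2 (1/1000) and anti-β-actin, HRP secondary, chemiluminescence. Tested twice; positives tested a third time.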

[5] = test system: HT-22; test: Neuroprotective activity in mouse HT22 cells assessed as reduction in IAA-induced ischemia after 24 hrs by MTT assay; assay type: functional, cell-based
How it was run: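 HT22 cells seeded at 5×10^3/well. Next day switched to DMEM + 7.5% DFCS with 20 μM IAA ± derivative doses for 2 h, then IAA-free medium with derivative for 20 h. MTT 2.5 μg/ml for 4 h at 37 °C, solubilised in DMF/SDS pH 4.7, A570 read. Controls for compound toxicity and assay interference. EC50 from dose series; tested twice, third time if EC50 < 1 μM.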

[6] = test system: HT-22; test: Neuroprotective activity against glutamate-induced GSH loss in mouse HT22 cells assessed as intracellular GSH level at 1 to 10 uM after 24 hrs; assay type: functional, cell-based
How it was run: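 HT22 cells given derivatives (1–10 μM) with 5 mM glutamate. After 24 h, cell extracts analysed for total intracellular GSH by chemical assay. Fisetin 10 μM as positive control. Tested twice; positives tested a third time.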

[7] = Mus musculus, HT-22, 24 h, read-out: EC50

Compound | Activity [1] [%] | Activity [2] | Activity [3] [equiv] | Activity [4] | EC50 ([5]; ht-22) | Activity [6] | EC50 [5, 7] [nM]
COc1ccc(/C=C/C(=O)c2cc(C)c(C)cc2O)cc1OCc1ccccc1 | 70 | Active | 0.12 | Active | Not Active | Active | –
CC(C)Oc1cc(-c2ccc(N3CCCC3)cc2)nc2ccccc12 | 67 | inactive | 0.27 | – | – | inactive | 500
COc1cc(-c2ccc(O)cc2O)nc2ccccc12 | 84 | inactive | 0.05 | – | – | inactive | > 500
CCOc1ccc(-c2cc(OC)c3ccccc3n2)cc1OCC | 76 | inactive | 0.12 | – | Not Active | inactive | –
COc1cc(-c2cc(=O)c3cc(C)c(C)cc3o2)ccc1OCc1ccccc1 | 83 | inactive | 0.09 | – | – | inactive | 500
CCOc1ccc(-c2cc(=O)c3cc(C)c(C)cc3o2)cc1OCC | 2 | inactive | 0.15 | – | Not Active | inactive | –
COc1cc(-c2ccc(O)cc2)nc2ccccc12 | 4 | inactive | 0.81 | – | Not Active | inactive | –
Cc1cc2oc(-c3ccc(N(C)C)cc3)cc(=O)c2cc1C | 8 | inactive | 0 | – | – | inactive | > 500
COc1cc(-c2cc(OC)c3ccccc3n2)ccc1O | 90 | inactive | 0.15 | – | – | inactive | 500
O=c1c(O)c(-c2ccc(N3CCCC3)cc2)oc2c1ccc1ccccc12 | 26 | Active | 1.44 | – | – | inactive | 70
CC(C)Oc1cc(-c2ccc(O)c(O)c2)nc2ccccc12 | 80 | Active | 0.18 | – | – | Active | 20
COc1ccc(/C=C/C(=O)c2cc(C)c(C)cc2O)cc1O | 56 | inactive | 0.12 | – | – | inactive | 200
COc1ccc(-c2cc(OC)c3ccccc3n2)cc1O | 69 | inactive | 0.24 | – | Not Active | inactive | –
CCOc1ccc(-c2oc3c(ccc4ccccc43)c(=O)c2O)cc1OCC | 13 | inactive | 0.15 | – | – | inactive | 300
Cc1cc2oc(-c3ccc(O)c(O)c3)cc(=O)c2cc1C | 93 | inactive | 0.27 | – | – | inactive | 250
CN(C)c1ccc(-c2cc(=O)c3ccc4ccccc4c3o2)cc1 | 35 | inactive | 0.24 | – | – | inactive | 250
CCOc1ccc(/C=C/C(=O)c2ccc3ccccc3c2O)cc1OCC | 5 | inactive | 0.12 | – | Not Active | inactive | –
O=c1cc(-c2ccc(N3CCCC3)cc2)oc2c1ccc1ccccc12 | 23 | inactive | 0.03 | – | – | inactive | 200
CC(C)Oc1cc(-c2ccc(N(C)C)cc2)nc2ccccc12 | 71 | inactive | 0.15 | – | – | inactive | 50
COc1cc(-c2ccccc2)nc2ccccc12 | 6 | inactive | 0.12 | – | – | inactive | 750
Cc1cc2oc(-c3ccc(O)cc3O)cc(=O)c2cc1C | 5 | inactive | 0.15 | – | – | inactive | > 500

Compound | Activity [1] [%] | Activity [2] | Activity [3] [equiv] | Activity [4] | EC50 ([5]; ht-22) | Activity [6] | EC50 [5, 7] [nM]
CCOc1ccc(-c2cc(=O)c3ccc4ccccc4c3o2)cc1OCC | 2 | inactive | 0.2 | – | Not Active | inactive | –
O=c1c(O)c(-c2ccc(O)c(O)c2)oc2ccc3ccccc3c12 | 87 | Active | 1.26 | – | – | inactive | 250
COc1cc(/C=C/C(=O)c2ccc3ccccc3c2O)ccc1OCc1ccccc1 | 9 | inactive | 0.15 | – | – | inactive | 500
Cc1cc(O)c(C(=O)/C=C/c2ccc(O)cc2O)cc1C | 53 | Active | 0.93 | – | – | inactive | 50
COc1cc(-c2oc3c(ccc4ccccc43)c(=O)c2O)ccc1OCc1ccccc1 | 88 | Active | 0 | – | – | inactive | 80
CC(C)Oc1cc(-c2ccc(O)cc2O)nc2ccccc12 | 64 | inactive | 0.27 | – | – | inactive | 210
O=c1c(O)c(-c2ccc(O)c(O)c2)oc2c1ccc1ccccc12 | 91 | Active | 2.4 | – | – | inactive | 90
COc1cc(-c2oc3cc(C)c(C)cc3c(=O)c2O)ccc1OCc1ccccc1 | 14 | inactive | 0.27 | – | – | inactive | 170
Cc1cc2oc(-c3ccc(O)cc3O)c(O)c(=O)c2cc1C | 0 | inactive | 1.56 | – | – | inactive | > 500
COc1cc(-c2cc(=O)c3ccc4ccccc4c3o2)ccc1O | 19 | inactive | 0.2 | – | – | inactive | 40
CCOc1ccc(-c2oc3cc(C)c(C)cc3c(=O)c2O)cc1OCC | 11 | inactive | 0.84 | – | – | inactive | 500
Cc1cc2oc(-c3ccc(O)c(O)c3)c(O)c(=O)c2cc1C | 82 | inactive | 1.89 | – | – | inactive | 500
Cc1cc2oc(-c3ccc(N4CCCC4)cc3)cc(=O)c2cc1C | 2 | inactive | 0.12 | – | – | inactive | > 500
COc1cc(-c2ccc([N+](=O)[O-])c(O)c2)nc2ccccc12 | 25 | inactive | 0.18 | – | Not Active | inactive | –
CCOc1cc(-c2ccc(O)c(O)c2)nc2ccccc12 | 90 | Active | 0.9 | – | – | Active | 20
CCOc1ccc(/C=C/C(=O)c2cc(C)c(C)cc2O)cc1OCC | 56 | inactive | 0.09 | – | Not Active | inactive | –
O=c1cc(-c2ccc(O)c(O)c2)oc2c1ccc1ccccc12 | 55 | Active | 0.18 | – | – | inactive | 80
COc1cc(-c2oc3c(ccc4ccccc43)c(=O)c2O)ccc1O | 78 | Active | 0.63 | – | – | inactive | > 500
COc1cc(-c2ccc(N(C)C)cc2)nc2ccccc12 | 62 | inactive | 0.06 | – | – | inactive | 60
COc1cc(-c2ccc(N3CCCC3)cc2)nc2ccccc12 | 67 | inactive | 0.27 | – | Not Active | inactive | –
